Bioassay records deposited in PubChem BioAssay by several laboratories.
Sampled rows, rich in hits. Any-hit rate of the full collection: about 2.4%.
HNF4A DNA FP: change in binding of human HNF4 alpha to DNA; P41235; 0.3% of 360,000 active; AID 1224865; activity change, % at 10 µM; HNF4a-FITC DNA binding, fluorescence polarization, 1 h; in the data active means activity change above about 30%, passing the limit was not always enough
Target sequence (P41235 whole entry, looked up): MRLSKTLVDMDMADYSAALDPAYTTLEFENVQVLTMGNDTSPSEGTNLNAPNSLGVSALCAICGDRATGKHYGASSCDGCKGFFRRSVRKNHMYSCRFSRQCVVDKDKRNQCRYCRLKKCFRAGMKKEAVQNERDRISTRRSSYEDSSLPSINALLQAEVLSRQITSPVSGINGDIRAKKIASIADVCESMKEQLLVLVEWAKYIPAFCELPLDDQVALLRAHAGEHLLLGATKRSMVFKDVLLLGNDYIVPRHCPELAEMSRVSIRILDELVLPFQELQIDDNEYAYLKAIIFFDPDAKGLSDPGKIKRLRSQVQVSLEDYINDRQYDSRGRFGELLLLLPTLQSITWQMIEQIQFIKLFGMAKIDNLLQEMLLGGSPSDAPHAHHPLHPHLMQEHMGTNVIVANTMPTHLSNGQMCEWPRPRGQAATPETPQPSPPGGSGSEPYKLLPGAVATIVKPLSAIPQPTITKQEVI
CSN deneddyl inh: blocks human CSN-mediated cullin deneddylation | Q92905 | Purified CSN, SCF-Nedd8-OG deneddylation, fluorescence polarization | inhibition, % at 12.5 µM | 0.38% of 360,000 active | AID 651999;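 active means pattern-corrected inhibition above about 35%, with an unprinted fluorescence ratio check between 0.5 and 1.5, limit read from the data, passing the limit was not always enough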;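 further: 0% = enzyme with substrate and 100% = substrate without enzyme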
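Assay system: HEK293T-derived human Csn5 enzyme; quantity: 0.24 nM enzyme; medium: Tris/NaCl/DTT buffer, pH 7.5; also added: substrate SCFSkp2-Nedd8OG, 10 nM; doses: 12.5 µM compound; schedule: 90 min reaction at room temperature; signal: FP; read-out: % inhibition of substrate cleavage by Csn5; benchmarks: substrate-only high control, full reaction low control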
Rpn11 block: blocks the human proteasome subunit Rpn11; human 26S proteasome, Ub4-pepOG fluorescence polarization; 20S core pre-blocked with epoxomicin; inhibition, % at 20 µM; 0.59% of 360,000 active; O00487;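 active means inhibition at 20 µM, scaled to each plate's controls, above about 33%, limit read from the data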
Rin1 Abl inh: human Rin1-Abl interaction inhibition; TR-FRET Rin1/Abl binding, biochemical; inhibition, % at 7.35 µM; 0.4% of 360,000 active; in the data active means inhibition above about 5%, passing the limit was not always enough
TPT1 inhibitor: blocks Candida albicans tRNA 2'-phosphotransferase | inhibition, % at 5 µM | 0.81% of 300,000 active | AID 1962 | recombinant caTPT1, FP RNA substrate dephosphorylation;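 active means inhibition above the mean of all tested compounds plus 3 SD, set per screening campaign, cut at about 24% in these data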;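 further: plate controls were DMSO alone for no effect and ferristatin control at 100 nM for full effect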
Neddylation inh: blocks human cullin neddylation; P61081+Q13564; TR-FRET cullin neddylation, biochemical; inhibition, % at 25 µM; 0.58% of 360,000 active; AID 651699; in the data active means inhibition above about 36%
* marks the source's active call; other numbers are inactive results.

How did COc1ccc(-c2ccc3nnc(SCC(=O)NCC4CCCO4)n3n2)cc1 (configuration not stated) do in these assays?
HNF4A DNA FP: 1; CSN deneddyl inh: -7; Rpn11 block: 0; Rin1 Abl inh: 0; TPT1 inhibitor: 0; Neddylation inh: 59*

Results for COc1ccc2nc(COC(=O)c3ccco3)c(C(C)=O)[n+]([O-])c2c1 ?
HNF4A DNA FP: -1; CSN deneddyl inh: -3; Rpn11 block: -7; Rin1 Abl inh: -4; TPT1 inhibitor: -5; Neddylation inh: 13

What do the screens show for `COc1ccc(S(=O)(=O)Nc2ccccc2C(=O)NCc2cccnc2)cc1C`?
HNF4A DNA FP: 1; CSN deneddyl inh: -1; Rpn11 block: -3; Rin1 Abl inh: 3; TPT1 inhibitor: -1; Neddylation inh: 40*

What do the screens show for `COC(=O)c1ccc(C(=O)OC)c(=O)[nH]1`?
HNF4A DNA FP: 3; CSN deneddyl inh: 6; Rpn11 block: 4; Rin1 Abl inh: -1; TPT1 inhibitor: -1; Neddylation inh: 49*

Results for COc1ccc(Cl)cc1NC(=S)N(Cc1ccc(C(=O)O)cc1)Cc1ccc(OC)c(OC)c1 ?
HNF4A DNA FP: -2; CSN deneddyl inh: 15; Rpn11 block: 2; Rin1 Abl inh: 0; TPT1 inhibitor: -2; Neddylation inh: 12

How did Nc1ncnc(Nc2ccc(S(N)(=O)=O)cc2)n1 do in these assays?
HNF4A DNA FP: -4; CSN deneddyl inh: 5; Rpn11 block: 1; Rin1 Abl inh: 1; Neddylation inh: -3

How did CCN(C(=O)COC(=O)c1ccc2[nH]c3c(c2c1)CCCC3)C1CCS(=O)(=O)C1 (configuration not stated) do in these assays?
HNF4A DNA FP: -4; CSN deneddyl inh: -4; Rpn11 block: -1; Rin1 Abl inh: 2; TPT1 inhibitor: -1; Neddylation inh: 27

Results for O=C1CCC(C(=O)N2CCCC(N3CCN(c4cccc(C(F)(F)F)c4)CC3)C2)=NN1 (configuration not stated) ?
HNF4A DNA FP: -2; CSN deneddyl inh: -1; Rpn11 block: 0; Rin1 Abl inh: -3; TPT1 inhibitor: -2; Neddylation inh: 0

What do the screens show for `CCCCn1c(/C=C/c2ccco2)nc2ccccc21`?
HNF4A DNA FP: 3; CSN deneddyl inh: 4; Rpn11 block: 18; Rin1 Abl inh: 1; TPT1 inhibitor: 23; Neddylation inh: 28

How did CCC1OC23CCCCC2C(C#N)(C(=N)O3)C1(C#N)C#N (configuration not stated) do in these assays?
HNF4A DNA FP: 2; CSN deneddyl inh: -22; Rpn11 block: -42; Rin1 Abl inh: -5; TPT1 inhibitor: -40

Results for O=C(O)C1=NOC(CNc2ncc(C(F)(F)F)cc2Cl)C1 (configuration not stated) ?
HNF4A DNA FP: -2; CSN deneddyl inh: -1; Rpn11 block: -9; Rin1 Abl inh: -1; TPT1 inhibitor: 4; Neddylation inh: 5

Results for O=C(O)c1ccc(N/N=C/c2cn(Cc3ccccc3F)c3ccccc23)cc1 ?
HNF4A DNA FP: 5; CSN deneddyl inh: 7; Rpn11 block: 0; Rin1 Abl inh: 2; TPT1 inhibitor: 2; Neddylation inh: 46*

Results for COc1cccc(CNC(=O)CSc2nnc3c(n2)[nH]c2ccc(F)cc23)c1 ?
HNF4A DNA FP: 1; CSN deneddyl inh: 1; Rpn11 block: -2; Rin1 Abl inh: 1; TPT1 inhibitor: -1; Neddylation inh: -12

Results for Oc1c(C=C2N=c3ccccc3=N2)sc(=S)n1-c1ccc2ccccc2c1 ?
HNF4A DNA FP: 4; CSN deneddyl inh: -6; Rpn11 block: 6; Rin1 Abl inh: 1; TPT1 inhibitor: 4; Neddylation inh: -6

How did COc1cccc(/C=N/n2nnnc2N)c1OCc1ccccc1Cl do in these assays?
HNF4A DNA FP: 0; CSN deneddyl inh: -9; Rpn11 block: 1; Rin1 Abl inh: 1; TPT1 inhibitor: 0; Neddylation inh: 41*

Results for O=c1cc(CO)oc(CN2CCN(Cc3ccccc3)CC2)c1O ?
HNF4A DNA FP: -1; CSN deneddyl inh: 0; Rpn11 block: 6; Rin1 Abl inh: 5; TPT1 inhibitor: -5; Neddylation inh: 0

What do the screens show for `Nc1nonc1-n1nnc(C(=O)N/N=C/c2ccccc2F)c1CN1CCc2ccccc21`?
HNF4A DNA FP: 1; CSN deneddyl inh: 2; Rpn11 block: 8; Rin1 Abl inh: -1; TPT1 inhibitor: -1; Neddylation inh: 8

How did COCCNC(=O)CCc1nnc(Cc2ccc(-c3ccccc3)cc2)o1 do in these assays?
HNF4A DNA FP: 0; CSN deneddyl inh: 115*; Rpn11 block: -2; Rin1 Abl inh: 1; TPT1 inhibitor: 0; Neddylation inh: -3

How did COCCN(C(=O)COC(=O)/C=C/c1cccc(OC)c1)c1c(N)n(CC(C)C)c(=O)[nH]c1=O do in these assays?
HNF4A DNA FP: -3; CSN deneddyl inh: 7; Rpn11 block: 0; Rin1 Abl inh: 3; Neddylation inh: 45*

How did O=C(c1coc(=O)c(Br)c1)N1CCCc2ccccc21 do in these assays?
HNF4A DNA FP: -2; CSN deneddyl inh: 32; Rpn11 block: -1; Rin1 Abl inh: 0; TPT1 inhibitor: -2; Neddylation inh: 38*

How did N#CC12COC3(CCCCC3C1(C#N)C#N)OC2=N (configuration not stated) do in these assays?
HNF4A DNA FP: -4; CSN deneddyl inh: -8; Rpn11 block: -45; Rin1 Abl inh: -2; TPT1 inhibitor: -21; Neddylation inh: 45*

What do the screens show for `CCOc1ccc(S(=O)(=O)Nc2nc3ccccc3nc2-n2ccc(=NC(=O)c3cccs3)cc2)cc1`?
HNF4A DNA FP: 28; CSN deneddyl inh: 46*; Rin1 Abl inh: 1; TPT1 inhibitor: 2; Neddylation inh: -110

How did COc1ccc(-c2cc(C(=O)Nc3ccccc3SC)no2)cc1 do in these assays?
HNF4A DNA FP: -1; CSN deneddyl inh: -3; Rpn11 block: 2; Rin1 Abl inh: 4; TPT1 inhibitor: -4; Neddylation inh: 30

What do the screens show for `COc1cccc(CSc2nc3ccccc3[nH]2)c1`?
HNF4A DNA FP: 32*; CSN deneddyl inh: 0; Rpn11 block: 3; Rin1 Abl inh: -6; TPT1 inhibitor: -1; Neddylation inh: 8

What do the screens show for `OC1CCCN(Cc2cccc3ccccc23)C1` (configuration not stated)?
HNF4A DNA FP: 1; CSN deneddyl inh: 2; Rpn11 block: 0; Rin1 Abl inh: 2; TPT1 inhibitor: -1; Neddylation inh: 0

How did COc1cccc(CN(C(=O)Cn2nnc(-c3ccccc3F)n2)C(C(=O)NC(C)(C)C)c2ccncc2)c1 (configuration not stated) do in these assays?
HNF4A DNA FP: 3; CSN deneddyl inh: -4; Rpn11 block: 7; Rin1 Abl inh: 1; TPT1 inhibitor: -6; Neddylation inh: -5

Results for c1csc(CNc2ncnc3ccc(-c4ccc5c(c4)OCCO5)cc23)c1 ?
HNF4A DNA FP: 4; CSN deneddyl inh: 6; Rpn11 block: -6; Rin1 Abl inh: -1; Neddylation inh: 36*

What do the screens show for `CN1/C(=C\C(=O)Nc2ccc(Cl)cc2)C(C)(C)c2ccccc21`?
HNF4A DNA FP: 2; CSN deneddyl inh: 3; Rpn11 block: 9; Rin1 Abl inh: 1; TPT1 inhibitor: 3; Neddylation inh: 10
